Test results reported in ChEMBL document CHEMBL4406897 (Bioorg Med Chem, 2019).

Legend:
Plasmodium falciparum [1] = assay: Antimalarial activity against pyrimethamine-resistant Plasmodium falciparum V1/S expressing Dihydrofolate reductase N51I/C59R/S108N/I164L mutant infected in human erythrocytes assessed as reduction in [3H]-hypoxanthine incorporation pretreated for 18 hrs followed by [3H]-hypoxanthine addition measured after 24 hrs by liquid scintillation counting method; type: functional, organism-based
Outline: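 P. falciparum V1/S kept in continuous culture in human erythrocytes at 37 °C under 3% CO2. Growth inhibition was read as [3H]-hypoxanthine incorporation.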

[2] = Competitive inhibition of wild type Plasmodium falciparum dihydrofolate reductase expressed in Escherichia coli BL21(DE3)pLysS using dihydrofolate as substrate in presence of NADPH by UV-vis spectrophotometry analysis
Outline: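 Wild-type PfDHFR expressed from pET plasmid after 0.4 mM IPTG induction at 20 °C for 20 h. Cells lysed by French press at 18,000 psi. Enzyme purified on methotrexate-Sepharose in 20 mM potassium phosphate pH 7.0 with 0.1 mM EDTA, 10 mM DTT, 50 mM KCl and 20% glycerol. Activity read spectrophotometrically at 25 °C. Ki measured in microplate format, assuming competitive inhibition.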

[3] = Competitive inhibition of Plasmodium falciparum dihydrofolate reductase N51I/C59R/S108N/I164L quadruple mutant expressed in Escherichia coli BL21(DE3)pLysS using dihydrofolate as substrate in presence of NADPH by UV-vis spectrophotometry analysis
Outline: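 Quadruple-mutant PfDHFR expressed from a pET plasmid in E. coli BL21(DE3)pLysS, induced with 0.4 mM IPTG at 20 °C for 20 h. Cells lysed by French press at 18,000 psi. Enzyme purified on methotrexate-Sepharose in 20 mM potassium phosphate pH 7.0 with 50 mM KCl, 10 mM DTT, 0.1 mM EDTA and 20% glycerol. Activity read spectrophotometrically at 25 °C. Ki measured in microplate format, assuming competitive inhibition.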

Vero = assay: Cytotoxicity against African green monkey Vero cells by sulforhodamine B assay; type: cell-based; conditions: Chlorocebus sabaeus
Plasmodium falciparum [4] = assay: Antimalarial activity against Plasmodium falciparum TM4/8.2 infected in human erythrocytes assessed as reduction in [3H]-hypoxanthine incorporation pretreated for 24 hrs followed by [3H]-hypoxanthine addition measured after 18 hrs by liquid scintillation counting method; type: functional, organism-based
Dihydrofolate reductase [5] = target: T1, Dihydrofolate reductase (Homo sapiens, UniProt P00374); assay: Inhibition of human dihydrofolate reductase using dihydrofolate as substrate in presence of NADPH by UV-vis spectrophotometry analysis
T1 sequence (P00374 whole entry): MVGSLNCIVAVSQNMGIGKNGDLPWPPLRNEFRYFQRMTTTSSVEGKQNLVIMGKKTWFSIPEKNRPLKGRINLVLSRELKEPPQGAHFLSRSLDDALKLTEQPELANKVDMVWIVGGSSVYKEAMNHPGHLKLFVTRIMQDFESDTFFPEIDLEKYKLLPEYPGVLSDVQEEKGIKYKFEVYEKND

dihydrofolate reductase [6] = assay: Selectivity ratio of Ki for human dihydrofolate reductase to Ki for wild type Plasmodium falciparum TM4/8.2 dihydrofolate reductase; type: toxicity; conditions: read-out: Ratio Ki
Plasmodium falciparum [7] = assay: Ratio of compound IC50 to pyrimethamine IC50 for antimalarial activity against Plasmodium falciparum TM4/8.2 infected in human erythrocytes; type: functional
Plasmodium falciparum [8] = assay: Ratio of compound IC50 to pyrimethamine IC50 for antimalarial activity against Plasmodium falciparum V1/S infected in human erythrocytes; type: functional
dihydrofolate reductase [9] = assay: Selectivity ratio of Ki for human dihydrofolate reductase to Ki for Plasmodium falciparum dihydrofolate reductase N51I/C59R/S108N/I164L quadruple mutant; type: toxicity; conditions: read-out: Ratio Ki
[10] = Selectivity ratio of IC50 for African green monkey Vero cells to IC50 for Plasmodium falciparum TM4/8.2 infected in human erythrocytes; type: toxicity, cell-based; conditions: read-out: Ratio IC50
[11] = Selectivity ratio of IC50 for African green monkey Vero cells to IC50 for Plasmodium falciparum V1/S infected in human erythrocytes; type: toxicity, cell-based; conditions: read-out: Ratio IC50

Row | Compound | IC50 (Plasmodium falciparum [1]) | Ki [2] | Ki [3] | IC50 (Vero) | IC50 (Plasmodium falciparum [4]) | Ki (Dihydrofolate reductase [5]; read-out: Ki) | selectivity ratio (dihydrofolate reductase [6]) | Ratio IC50 (Plasmodium falciparum [7]) | Ratio IC50 (Plasmodium falciparum [8]) | selectivity ratio (dihydrofolate reductase [9]) | selectivity ratio [10] | selectivity ratio [11] | Ki (Dihydrofolate reductase [5])
1 | CCc1nc(N)nc(N)c1-c1ccc(Cl)cc1 [PYRIMETHAMINE] | > 100000 nM | 0.6 nM | 385 nM | – | – | – | – | – | – | – | – | – | –
2 | Cl.Nc1nc(N)c(-c2cccc(Cl)c2)c(COc2cccc(OCCCC(=O)O)c2)n1 | 6200 nM | – | – | > 100000 nM | 1800 nM | 74.2 nM | – | – | – | – | – | – | –
3 | Cl.Nc1nc(N)c(-c2cccc(Cl)c2)c(CCCCOc2cccc(OCC(=O)O)c2)n1 | 1420 nM | – | 0.72 nM | > 50000 nM | 43 nM | 13.4 nM | – | – | – | – | – | – | –
4 | Cl.Nc1nc(N)c(-c2ccccc2)c(COc2cccc(OCCCC(=O)O)c2)n1 | 31100 nM | – | – | > 50000 nM | 5240 nM | 556 nM | – | – | – | – | – | – | –
5 | Cl.Nc1nc(N)c(-c2ccccc2)c(CCCOc2ccccc2)n1 | 15100 nM | – | 1.37 nM | 1390 nM | 130 nM | 12.5 nM | – | – | – | – | – | – | –
6 | Cl.Nc1nc(N)c(-c2ccccc2)c(COc2cccc(OCC(=O)O)c2)n1 | > 100000 nM | – | – | > 100000 nM | 52600 nM | 509 nM | – | – | – | – | – | – | –
7 | Cl.Nc1nc(N)c(-c2cccc(Cl)c2)c(CCCCCOc2ccccc2)n1 | 9170 nM | – | 3.2 nM | 7210 nM | 430 nM | 18.4 nM | – | – | – | – | – | – | –
8 | Cl.Nc1nc(N)c(-c2ccccc2)c(CCCCOc2ccccc2)n1 | 11200 nM | – | 1.73 nM | 15400 nM | 360 nM | 48.7 nM | – | – | – | – | – | – | –
9 | Cl.Nc1nc(N)c(-c2cccc(Cl)c2)c(CCCOc2cccc(OCC(=O)O)c2)n1 | 430 nM | – | 0.41 nM | > 50000 nM | 48 nM | 13.6 nM | – | – | – | – | – | – | –
10 | CCc1nc(N)nc(N)c1-c1ccccc1 | > 50000 nM | – | – | – | 720 nM | 10.4 nM | – | – | – | – | – | – | –
11 | Cl.Nc1nc(N)c(-c2cccc(Cl)c2)c(CCCOc2ccccc2)n1 | 3420 nM | 0.24 nM | 1.16 nM | 470 nM | 170 nM | 8.72 nM | 36.3 | 2.13 | 0.03 | 7.52 | 2.76 | 0.14 | –
12 | Cl.Nc1nc(N)c(-c2ccccc2)c(CCc2ccccc2OCCCc2ccccc2)n1 | 6150 nM | – | – | 4960 nM | 6730 nM | 27.3 nM | – | – | – | – | – | – | –
13 | Cl.Nc1nc(N)c(-c2ccccc2)c(CCCOc2cccc(OCC(=O)O)c2)n1 | 2710 nM | – | 0.5 nM | > 10000 nM | 71 nM | 18.2 nM | – | – | – | – | – | – | –
14 | Cl.Nc1nc(N)c(-c2cccc(Cl)c2)c(CCc2ccccc2OCCCc2ccccc2)n1 | 5500 nM | – | – | 650 nM | 6250 nM | – | – | – | – | – | – | – | Active
15 | CCOC(=O)CCCOc1ccccc1CCc1nc(N)nc(N)c1-c1ccccc1.Cl | > 10000 nM | – | – | > 10000 nM | 1250 nM | 32.4 nM | – | – | – | – | – | – | –
16 | CCOC(=O)CCCOc1ccccc1CCc1nc(N)nc(N)c1-c1cccc(Cl)c1 | 5240 nM | – | – | 8130 nM | 710 nM | 23.4 nM | – | – | – | – | – | – | –
17 | Cl.Nc1nc(N)c(-c2ccccc2)c(CCc2ccccc2OCc2ccccc2)n1 | 4370 nM | – | – | 1870 nM | 650 nM | 22.1 nM | – | – | – | – | – | – | –
18 | Cl.Nc1nc(N)c(-c2cccc(Cl)c2)c(CCCOc2cccc(OCCCC(=O)O)c2)n1 | 440 nM | – | 0.98 nM | > 10000 nM | 49 nM | 19.6 nM | – | – | – | – | – | – | –
19 | Cl.Nc1nc(N)c(-c2ccccc2)c(CCCOc2cccc(OCCCC(=O)O)c2)n1 | 540 nM | – | 1.26 nM | > 25000 nM | 52 nM | 29.1 nM | – | – | – | – | – | – | –
20 | Cl.Nc1nc(N)c(-c2cccc(Cl)c2)c(CCCCOc2ccccc2)n1 | 6940 nM | – | 1.49 nM | 5150 nM | 340 nM | 12.8 nM | – | – | – | – | – | – | –
21 | Cl.Nc1nc(N)c(-c2ccccc2)c(CCCCOc2cccc(OCCCC(=O)O)c2)n1 | 3910 nM | – | 1.24 nM | > 100000 nM | 71 nM | 34.8 nM | – | – | – | – | – | – | –
22 | Cl.Nc1nc(N)c(-c2ccccc2)c(CCCCOc2cccc(OCC(=O)O)c2)n1 | > 1000 nM | 0.5 nM | 1.04 nM | > 1000 nM | 58 nM | 46 nM | 91.9 | 0.73 | 0.01 | 44.2 | > 17.2 | – | –
23 | Cl.Nc1nc(N)c(-c2cccc(Cl)c2)c(CCc2ccccc2OCc2ccccc2)n1 | 4810 nM | – | 3.06 nM | 400 nM | 1940 nM | 14.4 nM | – | – | – | – | – | – | –
24 | Cl.Nc1nc(N)c(-c2cccc(Cl)c2)c(COc2cccc(OCC(=O)O)c2)n1 | 11400 nM | – | – | > 10000 nM | 6010 nM | 52.4 nM | – | – | – | – | – | – | –
25 | Cl.Nc1nc(N)c(-c2ccccc2)c(CCCCCOc2ccccc2)n1 | 7890 nM | 0.3 nM | 3.61 nM | 7910 nM | 380 nM | 32.9 nM | 110 | 4.75 | 0.08 | 9.11 | 20.8 | 1 | –
26 | Cl.Nc1nc(N)c(-c2cccc(Cl)c2)c(CCCCOc2cccc(OCCCC(=O)O)c2)n1 | 3000 nM | – | 0.93 nM | > 100000 nM | 51 nM | 21.7 nM | – | – | – | – | – | – | –
